In ChEMBL document CHEMBL4364323, “Synthesis and biological evaluation of moxifloxacin-acetyl-1,2,3-1H-triazole-methylene-isatin hybrids as potential anti-tubercular agents against both drug-susceptible and drug-resistant Mycobacterium tuberculosis strains” (Eur J Med Chem, 2019):
Values after ≈ are worked out from the molar mass of the structure shown.

Key:
[1] = Cytotoxicity against African green monkey Vero cells incubated for 72 hrs by MTT assay; format: cell-based; settings: chlorocebus sabaeus
How it was run: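 Compounds were dissolved in DMSO and tested at 128 to 4 μg/mL. VERO cells were grown in MEM with Earle's salts plus 10% FBS at 37 °C, 5% CO2, seeded at 1×10^4 cells/well and allowed to recover 24 h. Cells were then exposed to compound or drug-free medium for 72 h. Viability was read by MTT, and CC50 was calculated by Bliss analysis.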

[2] = Selectivity index, ratio of CC50 for African green monkey Vero cells to MIC for Mycobacterium tuberculosis H37Rv; format: toxicity; settings: read-out: Selectivity Index
[3] = test system: Mycobacterium tuberculosis; assay: Antimycobacterial activity against Mycobacterium tuberculosis H37Rv incubated for 7 days by rapid direct susceptibility test; format: functional; settings: 168 h
How it was run: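 Two-fold compound dilutions were mixed with MTB suspension containing 4×10 -3 mg cells per well and incubated at 37 °C in a wet box. MIC was read from the quantity and state of cells in each well under a continuous visual high-magnification system and was re-determined 7 days later.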

[4] = Cmax in SPF ICR mouse at 100 mg/kg, sc; format: ADME, organism-based; parameters: dose 100 mg/kg, route subcutaneous; settings: in vivo
How it was run: (§1)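 Female SPF ICR mice (20-25 g) dosed once at 100 mg/kg by subcutaneous injection. Plasma concentration-time data were collected. Cmax, Tmax, t1/2 and AUC0-inf were taken directly from the experimental data.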

[5] = Tmax in SPF ICR mouse at 100 mg/kg, sc; format: ADME, organism-based; settings: in vivo; how it was run: as §1
[6] = AUC (0 to infinity) in SPF ICR mouse at 100 mg/kg, sc; format: ADME, organism-based; parameters: dose 100 mg/kg, route subcutaneous, time infinity; settings: in vivo; how it was run: as §1
[7] = molecular target: DNA gyrase subunit A/DNA gyrase subunit B (Mycobacterium tuberculosis (strain ATCC 25618 / H37Rv), UniProt P9WG45+P9WG47); assay: Inhibition of Mycobacterium tuberculosis DNA gyrase; format: protein-complex assay
[8] = Half life in SPF ICR mouse at 100 mg/kg, sc; format: ADME, organism-based; settings: in vivo
CHO = assay: Cytotoxicity against CHO cells assessed as slight change in cell viability at 128 to 4 ug/ml; format: cell-based, Cricetulus griseus; settings: chinese hamster

Sequence of DNA gyrase subunit A/DNA gyrase subunit B (P9WG45 whole entry): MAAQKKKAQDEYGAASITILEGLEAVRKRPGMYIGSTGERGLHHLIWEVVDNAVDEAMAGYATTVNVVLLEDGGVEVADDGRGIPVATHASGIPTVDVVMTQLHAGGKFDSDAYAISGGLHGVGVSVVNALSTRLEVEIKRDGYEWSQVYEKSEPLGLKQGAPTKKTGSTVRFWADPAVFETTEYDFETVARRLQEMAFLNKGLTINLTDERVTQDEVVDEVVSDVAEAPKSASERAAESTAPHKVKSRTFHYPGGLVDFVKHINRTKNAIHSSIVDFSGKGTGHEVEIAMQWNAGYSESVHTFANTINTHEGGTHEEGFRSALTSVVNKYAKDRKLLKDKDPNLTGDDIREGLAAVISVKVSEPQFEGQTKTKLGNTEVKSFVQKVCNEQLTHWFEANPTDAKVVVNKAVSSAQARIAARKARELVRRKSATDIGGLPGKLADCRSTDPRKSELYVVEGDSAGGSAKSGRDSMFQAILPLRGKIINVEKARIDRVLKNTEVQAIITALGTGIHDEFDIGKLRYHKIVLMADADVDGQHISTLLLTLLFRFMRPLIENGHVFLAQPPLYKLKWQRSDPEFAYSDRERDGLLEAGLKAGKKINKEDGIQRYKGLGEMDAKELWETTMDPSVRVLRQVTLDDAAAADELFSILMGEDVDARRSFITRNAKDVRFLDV
Sequence of DNA gyrase subunit A/DNA gyrase subunit B (P9WG47 whole entry): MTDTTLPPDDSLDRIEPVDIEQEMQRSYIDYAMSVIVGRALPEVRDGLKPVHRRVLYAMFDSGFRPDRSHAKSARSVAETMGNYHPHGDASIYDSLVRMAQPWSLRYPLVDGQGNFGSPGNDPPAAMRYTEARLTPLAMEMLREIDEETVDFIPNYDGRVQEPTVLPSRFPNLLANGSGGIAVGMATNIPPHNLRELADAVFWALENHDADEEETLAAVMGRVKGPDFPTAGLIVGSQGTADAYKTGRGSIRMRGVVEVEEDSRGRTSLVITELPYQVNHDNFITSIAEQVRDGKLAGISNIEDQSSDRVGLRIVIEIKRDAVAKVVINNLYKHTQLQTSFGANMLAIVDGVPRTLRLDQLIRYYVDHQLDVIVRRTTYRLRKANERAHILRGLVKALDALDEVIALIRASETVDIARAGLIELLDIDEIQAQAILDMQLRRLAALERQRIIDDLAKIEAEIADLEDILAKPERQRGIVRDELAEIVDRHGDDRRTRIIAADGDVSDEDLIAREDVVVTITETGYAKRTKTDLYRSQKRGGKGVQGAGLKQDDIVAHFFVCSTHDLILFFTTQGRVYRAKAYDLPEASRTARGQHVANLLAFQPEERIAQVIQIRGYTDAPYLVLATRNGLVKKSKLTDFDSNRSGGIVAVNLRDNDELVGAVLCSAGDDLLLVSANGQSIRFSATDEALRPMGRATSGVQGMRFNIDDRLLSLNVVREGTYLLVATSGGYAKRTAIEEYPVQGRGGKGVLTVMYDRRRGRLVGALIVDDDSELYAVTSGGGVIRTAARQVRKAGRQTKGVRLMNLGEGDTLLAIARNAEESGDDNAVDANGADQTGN

Compound | CC50 at 72 h [1] [µg/mL] | selectivity ratio [2] | MIC [3] [µg/mL] | Cmax [4] [ng/mL] | Tmax [5] [min] | AUC(0-inf) [6] [ng·h/mL] | IC50 [7] [µM] | half-life [8] [min] | Activity (CHO)
CO/N=C1/C(=O)N(Cc2cn(CC(=O)N3CCC[C@@H]4CN(c5c(F)cc6c(=O)c(C(=O)O)cn(C7CC7)c6c5OC)C[C@@H]43)nn2)c2ccc(C)cc21 | 64 (≈ 89.8 µM) | 16 | 4 (≈ 5.61 µM) |  |  |  |  |  | 
COc1c(N2C[C@H]3CCCN(C(=O)Cn4cc(CN5C(=O)C(=O)c6cc(C)ccc65)nn4)[C@H]3C2)c(F)cc2c(=O)c(C(=O)O)cn(C3CC3)c12 | 64 (≈ 93.6 µM) | 32 | 2 (≈ 2.93 µM) |  |  |  |  |  | 
COc1c(N2C[C@@H]3CCCN[C@@H]3C2)c(F)cc2c(=O)c(C(=O)O)cn(C3CC3)c12 [MOXIFLOXACIN] |  |  | 0.12 (≈ 0.299 µM) | 10800 | 27 | 19200 |  |  | 
COc1c(N2C[C@H]3CCCN(C(=O)Cn4cc(CN5C(=O)/C(=N/NC(N)=S)c6ccccc65)nn4)[C@H]3C2)c(F)cc2c(=O)c(C(=O)O)cn(C3CC3)c12 | 16 (≈ 21.5 µM) | 128 | 0.12 (≈ 0.162 µM) | 1400 | 52 | 3270 | 6.73 | 258 | Toxic
CO[C@H]1/C=C/O[C@@]2(C)Oc3c(C)c(O)c4c(O)c(c(/C=N/N5CCN(C)CC5)c(O)c4c3C2=O)NC(=O)/C(C)=C\C=C\[C@H](C)[C@H](O)[C@@H](C)[C@@H](O)[C@@H](C)[C@H](OC(C)=O)[C@@H]1C [RIFAMPIN] | > 128 | > 512 | 0.06 (≈ 0.0729 µM) |  |  |  |  |  | 
COc1c(N2C[C@H]3CCCN(C(=O)Cn4cc(CN5C(=O)/C(=N/O)c6cccc(F)c65)nn4)[C@H]3C2)c(F)cc2c(=O)c(C(=O)O)cn(C3CC3)c12 | 16 (≈ 22.8 µM) | 1 | 16 (≈ 22.8 µM) |  |  |  |  |  | 
NNC(=O)c1ccncc1 [ISONIAZID] |  | 1024 | 0.12 (≈ 0.875 µM) |  |  |  |  |  | 
CO/N=C1/C(=O)N(Cc2cn(CC(=O)N3CCC[C@@H]4CN(c5c(F)cc6c(=O)c(C(=O)O)cn(C7CC7)c6c5OC)C[C@@H]43)nn2)c2ccccc21 | 128 (≈ 183 µM) | 256 | 0.5 (≈ 0.716 µM) | 3250 | 39 | 6440 | 8.59 | 186 | Toxic
COc1c(N2CCNC(C)C2)c(F)cc2c(=O)c(C(=O)O)cn(C3CC3)c12 (centres undefined) [GATIFLOXACIN] | 64 (≈ 170 µM) | 128 | 0.5 (≈ 1.33 µM) |  |  |  | 13.3 |  | 
COc1c(N2C[C@H]3CCCN(C(=O)Cn4cc(CN5C(=O)/C(=N/O)c6cc(F)ccc65)nn4)[C@H]3C2)c(F)cc2c(=O)c(C(=O)O)cn(C3CC3)c12 | 16 (≈ 22.8 µM) | 8 | 2 (≈ 2.85 µM) |  |  |  |  |  | 
CO/N=C1/C(=O)N(Cc2cn(CC(=O)N3CCC[C@@H]4CN(c5c(F)cc6c(=O)c(C(=O)O)cn(C7CC7)c6c5OC)C[C@@H]43)nn2)c2c(F)cccc21 | 16 (≈ 22.3 µM) | 1 | 16 (≈ 22.3 µM) |  |  |  |  |  | 
COc1c(N2C[C@H]3CCCN(C(=O)Cn4cc(CN5C(=O)/C(=N/NC(N)=S)c6cccc(F)c65)nn4)[C@H]3C2)c(F)cc2c(=O)c(C(=O)O)cn(C3CC3)c12 | 8 (≈ 10.5 µM) | 1 | 8 (≈ 10.5 µM) |  |  |  |  |  | 
COc1c(N2C[C@H]3CCCN(C(=O)Cn4cc(CN5C(=O)C(=O)c6ccccc65)nn4)[C@H]3C2)c(F)cc2c(=O)c(C(=O)O)cn(C3CC3)c12 | 32 (≈ 47.8 µM) | 128 | 0.25 (≈ 0.373 µM) |  |  |  | 5.97 |  | 
CO/N=C1/C(=O)N(Cc2cn(CC(=O)N3CCC[C@@H]4CN(c5c(F)cc6c(=O)c(C(=O)O)cn(C7CC7)c6c5OC)C[C@@H]43)nn2)c2ccc(F)cc21 | 32 (≈ 44.6 µM) | 32 | 1 (≈ 1.4 µM) |  |  |  |  |  | 
COc1c(N2C[C@H]3CCCN(C(=O)Cn4cc(CN5C(=O)C(=O)c6cccc(F)c65)nn4)[C@H]3C2)c(F)cc2c(=O)c(C(=O)O)cn(C3CC3)c12 | 32 (≈ 46.5 µM) | 4 | 8 (≈ 11.6 µM) |  |  |  |  |  | 
COc1c(N2C[C@H]3CCCN(C(=O)Cn4cc(CN5C(=O)C(=O)c6cc(F)ccc65)nn4)[C@H]3C2)c(F)cc2c(=O)c(C(=O)O)cn(C3CC3)c12 | 16 (≈ 23.3 µM) | 16 | 1 (≈ 1.45 µM) |  |  |  |  |  | 
COc1c(N2C[C@H]3CCCN(C(=O)Cn4cc(CN5C(=O)/C(=N/O)c6ccccc65)nn4)[C@H]3C2)c(F)cc2c(=O)c(C(=O)O)cn(C3CC3)c12 | 32 (≈ 46.7 µM) | 32 | 1 (≈ 1.46 µM) |  |  |  |  |  | 
COc1c(N2C[C@H]3CCCN(C(=O)Cn4cc(CN5C(=O)/C(=N/NC(N)=S)c6cc(F)ccc65)nn4)[C@H]3C2)c(F)cc2c(=O)c(C(=O)O)cn(C3CC3)c12 | 8 (≈ 10.5 µM) | 32 | 0.25 (≈ 0.329 µM) |  |  |  | 10.5 |  | 
